Source: ChEMBL document CHEMBL3244248, “Substituted 3-amino-1,1-diaryl-2-propanols as potential antidepressant agents” (J Med Chem, 1979)
pIC50: −log10 of the molar value. Values belong to the compound of their own block, whether it stands above or below them. Activity calls are given as the source filed them. The calls are words filed in the database; no cut-off is given here.

Assays:
Mus musculus [1] = experiment: Antidepressant activity against reserpine-induced hypothermia CFLP mouse model assessed as change in esophageal temperature at 10 mg/kg, po treated before 2 to 24 hrs of reserpine challenge; type: functional, organism-based; set-up: dose 10 mg/kg
Method in brief: (§1)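 Male CFLP mice (18–23 g), two groups of five, received oral compound or vehicle 24, 18 and 2 h before iv reserpine base (1 mg/kg). Esophageal temperature was read before reserpine and at 2, 4 and 6 h. Test-minus-control mean differences at the three times were summed and corrected for the 0 h difference, giving Δ6 (°C).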

Mus musculus [2] = experiment: Antidepressant activity against reserpine-induced hypothermia CFLP mouse model assessed as change in esophageal temperature at 100 mg/kg, po treated before 2 to 24 hrs of reserpine challenge; type: functional, organism-based; set-up: dose 100 mg/kg; method in brief: as §1
Mus musculus [3] = experiment: Antidepressant activity against reserpine-induced hypothermia CFLP mouse model assessed as change in esophageal temperature < 5 degC at 100 mg/kg, po treated before 2 to 24 hrs of reserpine challenge; type: functional, organism-based; set-up: dose 100 mg/kg; method in brief: as §1
Ileum = experiment: Anticholinergic effect in guinea pig ileum assessed as inhibition of acetylcholine-induced contraction; type: tissue-based; details: Cavia porcellus, read-out: pA2 (converted)
Method in brief: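 Guinea pig ileum contracted by acetylcholine. ED50 values were generated from a dose–response fit, p = D^E/(D^E + K^E), and converted to pA2. pA2 is the negative log10 of the molar antagonist concentration that reduces the effect of two equal acetylcholine doses to that of a single dose.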

Mus musculus [4] = species: Mus musculus; experiment: Anticholinergic effect in CFLP mouse assessed as mydriasis; details: in vivo
[5] = Anticholinergic effect in sc dosed CFLP mouse assessed as inhibition of pilocarpine-induced salivation; type: organism-based; details: in vivo
Method in brief: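 Male CFLP mice (18–23 g), groups of eight. Vehicle or drug was given sc 20 min before urethane anaesthesia (1.8 g/kg sc), and pilocarpine (2 mg/kg sc) followed 10 min later. Salivation areas on chromatography paper were measured by planimeter every 5 min for 35 min. Percentage change from control was regressed against log dose to give an ED50 with fiducial limits.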

Mus musculus [6] = experiment: Antidepressant activity against reserpine-induced hypothermia CFLP mouse model assessed as change in esophageal temperature at 30 mg/kg, po treated before 2 to 24 hrs of reserpine challenge; type: functional, organism-based; set-up: dose 30 mg/kg; method in brief: as §1
Mus musculus [7] = experiment: Antidepressant activity against reserpine-induced hypothermia CFLP mouse model assessed as change in esophageal temperature at 60 mg/kg, po treated before 2 to 24 hrs of reserpine challenge; type: functional, organism-based; set-up: dose 60 mg/kg; method in brief: as §1
Mus musculus [8] = experiment: Antidepressant activity against reserpine-induced hypothermia CFLP mouse model assessed as change in esophageal temperature < 5 degC at 30 mg/kg, po treated before 2 to 24 hrs of reserpine challenge
Mus musculus [9] = experiment: Antidepressant activity against reserpine-induced hypothermia CFLP mouse model assessed as change in esophageal temperature at 16 mg/kg, po treated before 2 to 24 hrs of reserpine challenge; type: functional, organism-based; set-up: dose 16 mg/kg; method in brief: as §1
Mus musculus [10] = experiment: Antidepressant activity against reserpine-induced hypothermia CFLP mouse model assessed as change in esophageal temperature at 5 mg/kg, po treated before 2 to 24 hrs of reserpine challenge; type: functional, organism-based; set-up: dose 5 mg/kg; method in brief: as §1
Mus musculus [11] = experiment: Antidepressant activity against reserpine-induced hypothermia CFLP mouse model assessed as change in esophageal temperature at 6 mg/kg, po treated before 2 to 24 hrs of reserpine challenge; type: functional, organism-based; set-up: dose 6 mg/kg; method in brief: as §1
Mus musculus [12] = experiment: Antidepressant activity against reserpine-induced hypothermia CFLP mouse model assessed as change in esophageal temperature at 20 mg/kg, po treated before 2 to 24 hrs of reserpine challenge; type: functional, organism-based; set-up: dose 20 mg/kg; method in brief: as §1
Mus musculus [13] = experiment: Antidepressant activity against reserpine-induced hypothermia CFLP mouse model assessed as change in esophageal temperature at 3 mg/kg, po treated before 2 to 24 hrs of reserpine challenge; type: functional, organism-based; set-up: dose 3 mg/kg; method in brief: as §1
Mus musculus [14] = experiment: Antidepressant activity against reserpine-induced hypothermia CFLP mouse model assessed as change in esophageal temperature at 4 mg/kg, po treated before 2 to 24 hrs of reserpine challenge; type: functional, organism-based; set-up: dose 4 mg/kg; method in brief: as §1
[15] = Inhibition of radiolabeled dopamine uptake in whole rat brain synaptosome; type: functional, tissue-based
Mus musculus [16] = experiment: Toxicity in mouse assessed as CNS stimulation up to 8 mg/kg, po; type: organism-based, Central nervous system; set-up: dose 8 mg/kg, route oral; details: in vivo
Brain = experiment: In vivo inhibition of hydroxytryptamine-induced depletion of rat brain noradrenaline; type: functional
Rattus norvegicus = experiment: Toxicity in substantia nigra lesioned rat assessed as turning behaviour up to 50 mg/kg, po; type: organism-based; set-up: dose 50 mg/kg, route oral; details: in vivo
Method in brief: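 Rats with a unilateral substantia nigra lesion, dosed orally at up to 50 mg/kg, and observed for turning.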

[17] = Inhibition of radiolabeled 5-hydroxytryptamine uptake in whole rat brain synaptosome; type: functional, tissue-based
[18] = Inhibition of radiolabeled noradrenaline uptake in whole rat brain synaptosome; type: functional, tissue-based
Mus musculus [19] = experiment: Antidepressant activity against reserpine-induced hypothermia CFLP mouse model assessed as change in esophageal temperature at 1 mg/kg, po treated before 2 to 24 hrs of reserpine challenge; type: functional, organism-based; set-up: dose 1 mg/kg; method in brief: as §1

Compound: CCN(CC)CC(O)C(c1ccccc1)c1ccccc1 (stereo unspecified)
deltaT (Mus musculus [1]): 5 °C

Compound: CN(C)CC(O)C(CCc1ccccc1)c1ccccc1 (stereo unspecified)
deltaT (Mus musculus [2]): 7.4 °C

Compound: NCC(O)C(c1ccccc1)c1ccccc1 (stereo unspecified)
Activity (Mus musculus [3]): inactive

ED50 (Mus musculus [4]): 26 mg/kg | ED50 [5]: 63 mg/kg
Compound: Br.CN(C)C[C@H](O)C(c1ccccc1)c1ccccc1
Kb (Ileum): 3.16 µM

Compound: CN(C)CC(O)C(O)(c1ccccc1)c1ccccc1 (stereo unspecified)
deltaT (Mus musculus [6]): 5.5 °C

Compound: Cc1ccccc1C(c1ccccc1)C(O)CN(C)C (stereo unspecified)
deltaT (Mus musculus [1]): 10.4 °C

Compound: CNCC(C)(O)C(c1ccccc1)c1ccccc1 (stereo unspecified)
deltaT (Mus musculus [6]): 8.9 °C

Compound: CN(CCCO)CC(O)C(c1ccccc1)c1ccccc1 (stereo unspecified)
deltaT (Mus musculus [6]): 12.4 °C

Compound: CN(C)CC(O)C(c1ccccc1)c1ccc(Cl)c(Cl)c1 (stereo unspecified)
deltaT (Mus musculus [1]): 7.2 °C

Compound: CN(C)CC(O)C(c1ccc(F)cc1)c1ccc(F)cc1 (stereo unspecified)
deltaT (Mus musculus [1]): 7.8 °C

Compound: CN(Cc1ccccc1)CC(O)C(c1ccccc1)c1ccccc1 (stereo unspecified)
deltaT (Mus musculus [1]): 6.1 °C

Compound: OC(CN1CCOCC1)C(c1ccccc1)c1ccccc1 (stereo unspecified)
deltaT (Mus musculus [2]): 11 °C

Compound: CN(C)CC(O)C(c1ccccc1)c1cccs1 (stereo unspecified)
deltaT (Mus musculus [7]): 8.4 °C

Compound: CN(C)CC(O)(c1ccccc1)C(c1ccccc1)c1ccccc1 (stereo unspecified)
Activity (Mus musculus [8]): inactive

Compound: Cc1ccc(C(c2ccccc2)C(O)CN(C)C)cc1 (stereo unspecified)
Activity (Mus musculus [3]): inactive

ED50 (Mus musculus [4]): 40 mg/kg | ED50 [5]: 71 mg/kg
Compound: CN(C)CC(O)C(c1ccccc1)c1ccc(Cl)cc1.O=C(O)CCC(=O)O (stereo unspecified)
deltaT (Mus musculus [9]): 6.3 °C | Kb (Ileum): 7.94 µM

ED50 (Mus musculus [4]): 53 mg/kg | ED50 [5]: 36 mg/kg
Compound: Br.CN(C)CC(O)C(c1ccccc1)c1ccccc1 (stereo unspecified)
Kb (Ileum): 6.31 µM | deltaT (Mus musculus [10]): 5.3 °C

Compound: COC(c1ccccc1)(c1ccccc1)C(O)CN(C)C (stereo unspecified)
deltaT (Mus musculus [2]): 6.9 °C

Compound: CN(Cc1ccccc1)CC(O)C(c1ccccc1)c1ccc(F)cc1 (stereo unspecified)
deltaT (Mus musculus [1]): 7.3 °C

Compound: OC(CN1CCCCC1)C(c1ccccc1)c1ccccc1 (stereo unspecified)
deltaT (Mus musculus [2]): 9.9 °C

ED50 (Mus musculus [4]): 144 mg/kg | ED50 [5]: 40 mg/kg
Compound: CNCC(O)C(c1ccccc1)c1ccccc1.Cl (stereo unspecified)
deltaT (Mus musculus [11]): 6.1 °C | Kb (Ileum): 10 µM

Compound: COc1ccc(C(c2ccccc2)C(O)CN(C)C)cc1 (stereo unspecified)
deltaT (Mus musculus [1]): 5.9 °C

Compound: CC(O)(CN)C(c1ccccc1)c1ccccc1 (stereo unspecified)
Activity (Mus musculus [3]): inactive

ED50 (Mus musculus [4]): 46 mg/kg | ED50 [5]: 51 mg/kg
Compound: Br.CN(C)C[C@@H](O)C(c1ccccc1)c1ccccc1
Kb (Ileum): 7.94 µM

Compound: OC(CNCc1ccccc1)C(c1ccccc1)c1ccccc1 (stereo unspecified)
Activity (Mus musculus [3]): inactive

ED50 (Mus musculus [4]): 20 mg/kg | ED50 [5]: 3.3 mg/kg
Compound: CN(C)CCCN1c2ccccc2CCc2ccccc21 [IMIPRAMINE]
deltaT (Mus musculus [12]): 6.8 °C | Kb (Ileum): 0.00126 µM

Compound: CNCC(O)C(c1ccccc1)c1ccc(C)cc1 (stereo unspecified)
deltaT (Mus musculus [2]): 5.4 °C | Activity (Mus musculus [8]): inactive

ED50 (Mus musculus [4]): 49 mg/kg | ED50 [5]: > 100 mg/kg
Compound: CN(C)CC(O)C(c1ccccc1)c1cccc(Br)c1.Cl (stereo unspecified)
Activity (Mus musculus [13]): inactive | Kb (Ileum): 7.94 µM | deltaT (Mus musculus [10]): 12.4 °C

Compound: CC(=O)OC(CN(C)C)C(c1ccccc1)c1ccccc1 (stereo unspecified)
Activity (Mus musculus [14]): inactive | deltaT (Mus musculus [10]): 10.2 °C

Compound: CN(C)CC(O)C(c1ccccc1)C1CCCCC1 (stereo in doubt; 39b)
Activity (Mus musculus [3]): inactive

Compound: CNCC(O)C(c1ccccc1)c1ccc(Cl)cc1 (stereo unspecified)
deltaT (Mus musculus [1]): 8.8 °C

Compound: CN(C)CC(O)C(O)(c1ccccc1)c1ccc(F)cc1 (stereo unspecified)
deltaT (Mus musculus [1]): 7.5 °C

Compound: CN(C)CC(O)C(c1ccccc1)c1cc(Cl)cc(Cl)c1 (stereo unspecified)
deltaT (Mus musculus [13]): 6.2 °C

Compound: CN(C)CC(OC(=O)c1ccccc1)C(c1ccccc1)c1cccc(Cl)c1 (stereo unspecified)
deltaT (Mus musculus [1]): 5.2 °C

Compound: CN(C)CC(O)C(c1ccccc1)C1CCCCC1 (stereo in doubt; 39a)
Activity (Mus musculus [3]): inactive

Compound: CNCC(O)C(c1ccccc1)c1ccccc1Cl (stereo unspecified)
deltaT (Mus musculus [10]): 8.6 °C

pIC50 [15]: 5.05 | pIC50 [17]: 5.01 | pIC50 [18]: 5.92 | ED50 (Mus musculus [4]): 42 mg/kg | ED50 [5]: 33 mg/kg
Compound: CN(C)CC(O)C(c1ccccc1)c1cccc(Cl)c1.Cl (stereo unspecified)
Activity (Mus musculus [16]): Toxic | ED50 (Brain): 30 mg/kg | Activity (Rattus norvegicus): Non-toxic | Kb (Ileum): 15.8 µM | deltaT (Mus musculus [19]): 5.3 °C

ED50 (Mus musculus [4]): 26 mg/kg | ED50 [5]: > 100 mg/kg
Compound: CN(C)CC(O)C(c1ccccc1)c1ccc(F)cc1 (stereo unspecified)
Kb (Ileum): 15.8 µM | deltaT (Mus musculus [10]): 5.8 °C

Compound: CN1CCN(CC(O)C(c2ccccc2)c2ccccc2)CC1 (stereo unspecified)
deltaT (Mus musculus [6]): 6.3 °C

Compound: CN(C)CC(O)C(Cc1ccccc1)c1ccccc1 (stereo unspecified)
deltaT (Mus musculus [6]): 8.6 °C

ED50 (Mus musculus [4]): 29 mg/kg | ED50 [5]: 24 mg/kg
Compound: CN(C)CC(O)C(c1ccccc1)c1ccccc1Cl.Cl (stereo unspecified)
Kb (Ileum): 6.31 µM | deltaT (Mus musculus [19]): 6.6 °C

ED50 (Mus musculus [4]): 26 mg/kg
Compound: CN(C)CC(O)C(c1ccccc1)c1cccc(C(F)(F)F)c1.Cl (stereo unspecified)
Kb (Ileum): 1.58 µM | deltaT (Mus musculus [10]): 9 °C

ED50 (Mus musculus [4]): 36 mg/kg | ED50 [5]: 43 mg/kg
Compound: CCN(C)CC(O)C(c1ccccc1)c1ccccc1.Cl (stereo unspecified)
deltaT (Mus musculus [1]): 10.2 °C | Kb (Ileum): 50.1 µM | Activity (Mus musculus [10]): inactive
